In ChEMBL document CHEMBL1140012, “Rapid hit to lead evaluation of pyrazolo[3,4-d]pyrimidin-4-one as selective and orally bioavailable mGluR1 antagonists” (Bioorg Med Chem Lett, 2007):
≈ marks a conversion by molar mass, not a printed value.

What was measured:
[1] = molecular target: Metabotropic glutamate receptor 1 (Homo sapiens, UniProt Q13255); assay: Antagonist activity at human mGluR1 receptor expressed in […] cells assessed as inhibition of glutamate-induced calcium flux by FLIPR assay; type: functional, cell-based
Metabotropic glutamate receptor 1, sequence (Q13255 whole entry): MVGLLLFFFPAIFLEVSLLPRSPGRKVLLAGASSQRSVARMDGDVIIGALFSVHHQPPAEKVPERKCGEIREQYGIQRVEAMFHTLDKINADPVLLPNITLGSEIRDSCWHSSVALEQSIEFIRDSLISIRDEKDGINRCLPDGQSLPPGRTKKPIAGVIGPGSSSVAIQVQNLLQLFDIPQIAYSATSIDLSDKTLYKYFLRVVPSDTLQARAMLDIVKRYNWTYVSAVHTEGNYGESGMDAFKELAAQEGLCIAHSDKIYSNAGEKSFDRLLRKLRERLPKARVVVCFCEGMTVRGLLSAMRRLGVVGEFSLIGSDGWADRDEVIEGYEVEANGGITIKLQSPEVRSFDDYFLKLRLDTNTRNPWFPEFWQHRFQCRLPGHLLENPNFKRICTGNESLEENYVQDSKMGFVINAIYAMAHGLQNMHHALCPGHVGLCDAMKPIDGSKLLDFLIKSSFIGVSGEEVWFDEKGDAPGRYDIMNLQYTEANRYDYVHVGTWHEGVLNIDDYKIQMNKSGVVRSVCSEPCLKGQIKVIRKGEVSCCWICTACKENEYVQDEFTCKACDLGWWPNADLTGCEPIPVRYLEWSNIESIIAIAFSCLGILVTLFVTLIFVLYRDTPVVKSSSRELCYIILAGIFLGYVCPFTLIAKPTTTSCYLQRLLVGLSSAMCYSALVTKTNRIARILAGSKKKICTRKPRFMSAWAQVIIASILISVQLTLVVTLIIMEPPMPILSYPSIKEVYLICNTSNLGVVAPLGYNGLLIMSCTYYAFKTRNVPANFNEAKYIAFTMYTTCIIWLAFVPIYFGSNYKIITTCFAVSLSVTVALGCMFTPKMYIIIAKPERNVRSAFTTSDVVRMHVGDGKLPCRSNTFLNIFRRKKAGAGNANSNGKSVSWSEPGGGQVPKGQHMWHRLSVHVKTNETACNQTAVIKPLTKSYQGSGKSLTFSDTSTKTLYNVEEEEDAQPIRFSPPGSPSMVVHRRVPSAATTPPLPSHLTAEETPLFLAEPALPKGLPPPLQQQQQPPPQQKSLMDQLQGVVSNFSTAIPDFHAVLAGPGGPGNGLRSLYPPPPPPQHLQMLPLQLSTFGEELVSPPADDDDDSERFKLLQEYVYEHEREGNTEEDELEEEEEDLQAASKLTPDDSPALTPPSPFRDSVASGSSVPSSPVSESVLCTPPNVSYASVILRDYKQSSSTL
How it was run: (§1)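 1321N1 cells transfected with human mGluR1 or human mGluR5 and co-expressing rat GLAST were used in a FLIPR calcium influx assay. Calcium flux was induced by 10 μM glutamate. IC50 is the concentration blocking 50% of that flux, given as the mean ± SEM of at least three determinations.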

[2] = molecular target: Metabotropic glutamate receptor 5 (Homo sapiens, UniProt P41594); assay: Antagonist activity at human mGluR5 receptor expressed in […] cells assessed as inhibition of glutamate-induced calcium flux by FLIPR assay; type: functional, cell-based; how it was run: as §1
Metabotropic glutamate receptor 5, sequence (P41594 whole entry): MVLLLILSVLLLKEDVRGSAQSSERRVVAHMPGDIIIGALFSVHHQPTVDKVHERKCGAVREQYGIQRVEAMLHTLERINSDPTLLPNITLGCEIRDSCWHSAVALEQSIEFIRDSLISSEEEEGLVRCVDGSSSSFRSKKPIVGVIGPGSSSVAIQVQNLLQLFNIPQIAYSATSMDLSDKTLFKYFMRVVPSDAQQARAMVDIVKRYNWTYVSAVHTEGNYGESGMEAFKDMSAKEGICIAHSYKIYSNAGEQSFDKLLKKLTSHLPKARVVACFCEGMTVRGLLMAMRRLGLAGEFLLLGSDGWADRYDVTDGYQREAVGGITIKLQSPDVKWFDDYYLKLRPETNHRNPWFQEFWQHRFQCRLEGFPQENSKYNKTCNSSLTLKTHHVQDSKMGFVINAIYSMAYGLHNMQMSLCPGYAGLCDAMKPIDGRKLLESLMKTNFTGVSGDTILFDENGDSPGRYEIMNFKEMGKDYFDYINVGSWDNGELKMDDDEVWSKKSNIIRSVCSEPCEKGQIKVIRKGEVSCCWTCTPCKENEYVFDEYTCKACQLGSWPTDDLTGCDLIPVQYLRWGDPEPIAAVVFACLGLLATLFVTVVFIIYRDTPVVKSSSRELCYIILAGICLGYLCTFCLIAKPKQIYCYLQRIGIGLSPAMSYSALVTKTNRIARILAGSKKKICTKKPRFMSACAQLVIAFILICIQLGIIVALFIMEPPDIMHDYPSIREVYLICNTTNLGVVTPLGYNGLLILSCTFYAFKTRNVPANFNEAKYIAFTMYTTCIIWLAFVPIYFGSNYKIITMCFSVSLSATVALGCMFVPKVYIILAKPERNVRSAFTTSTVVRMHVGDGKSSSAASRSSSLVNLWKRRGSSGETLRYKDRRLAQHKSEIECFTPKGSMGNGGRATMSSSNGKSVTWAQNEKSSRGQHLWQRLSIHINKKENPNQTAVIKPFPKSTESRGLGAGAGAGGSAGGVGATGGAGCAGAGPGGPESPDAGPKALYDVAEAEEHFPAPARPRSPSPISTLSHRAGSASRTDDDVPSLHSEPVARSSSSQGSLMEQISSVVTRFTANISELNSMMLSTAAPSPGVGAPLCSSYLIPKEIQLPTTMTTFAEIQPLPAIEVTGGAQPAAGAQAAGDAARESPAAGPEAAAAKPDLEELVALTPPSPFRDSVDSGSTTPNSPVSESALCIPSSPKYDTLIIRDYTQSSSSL

[3] = Aqueous solubility of the compound; type: physicochemical; details: buffer
[4] = Metabolic stability assessed as intrinsic clearance in rat liver microsomes; type: ADME, Microsome
How it was run: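 Intrinsic clearance was measured in rat liver microsomes and reported as scaled intrinsic clearance.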

[5] = Permeability of the compound; type: ADME; details: not told; read-out: permeability
How it was run: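 Passive membrane permeability was measured and reported in ×10^-6 cm/s.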

[6] = AUC in Sprague-Dawley rat at 1 mg/kg, iv; type: ADME, organism-based; set-up: dose 1 mg/kg, route intravenous; details: plasma
Rattus norvegicus [7] = assay: (§2) AUC in Sprague-Dawley rat at 1 mg/kg, ip; type: ADME, organism-based, Plasma; set-up: dose 1 mg/kg, route intraperitoneal; details: in vivo
[8] = AUC in Sprague-Dawley rat at 1 mg/kg, po; type: ADME, organism-based; set-up: dose 1 mg/kg, route oral; details: plasma
[9] = Volume of distribution at terminal phase in Sprague-Dawley rat at 1 mg/kg, iv; type: ADME, organism-based; set-up: dose 1 mg/kg, route intravenous; details: in vivo, read-out: Vbeta
Rattus norvegicus [10] = assay: Clearance in Sprague-Dawley rat at 1 mg/kg, iv; type: ADME, organism-based; set-up: dose 1 mg/kg, route intravenous; details: in vivo
Rattus norvegicus [11] = assay: (§3) Cmax in Sprague-Dawley rat at 1 mg/kg, ip; type: ADME, organism-based; set-up: dose 1 mg/kg, route intraperitoneal; details: in vivo
[12] = Cmax in Sprague-Dawley rat at 1 mg/kg, po; type: ADME, organism-based; set-up: dose 1 mg/kg, route oral; details: in vivo
Rattus norvegicus [13] = assay: (§4) Tmax in Sprague-Dawley rat at 1 mg/kg, ip; type: ADME, organism-based; set-up: dose 1 mg/kg, route intraperitoneal; details: in vivo
[14] = Tmax in Sprague-Dawley rat at 1 mg/kg, po; type: ADME, organism-based; set-up: dose 1 mg/kg, route oral; details: in vivo
[15] = Half life in Sprague-Dawley rat at 1 mg/kg, iv; type: ADME, organism-based; set-up: dose 1 mg/kg, route intravenous; details: in vivo
Rattus norvegicus [16] = assay: (§5) Half life in Sprague-Dawley rat at 1 mg/kg, ip; type: ADME, organism-based; set-up: dose 1 mg/kg, route intraperitoneal; details: in vivo
[17] = Half life in Sprague-Dawley rat at 1 mg/kg, po; type: ADME, organism-based; set-up: dose 1 mg/kg, route oral; details: in vivo
[18] = Bioavailability in Sprague-Dawley rat at 1 mg/kg, ip; type: ADME, organism-based; details: in vivo
[19] = Oral bioavailability in Sprague-Dawley rat at 1 mg/kg; type: ADME, organism-based; details: in vivo
[20] = as §2; type: ADME, organism-based, Plasma; set-up: dose 1 mg/kg, route intraperitoneal; details: Sprague-Dawley, plasma
[21] = as §3; type: ADME, organism-based; set-up: dose 1 mg/kg, route intraperitoneal; details: Sprague-Dawley, in vivo
[22] = as §4; type: ADME, organism-based; set-up: dose 1 mg/kg, route intraperitoneal; details: Sprague-Dawley, in vivo
[23] = as §5; type: ADME, organism-based; set-up: dose 1 mg/kg, route intraperitoneal; details: Sprague-Dawley, in vivo

`Cc1ccccc1-n1ncc2c(=O)n(-c3ccc(Cl)cc3)c(C)nc21` showed an IC50 [1] of 350 nM and an IC50 [2] of 9500 nM.

With `Cc1nc2c(cnn2-c2ccccc2)c(=O)n1-c1ccc(S(N)(=O)=O)cc1` the IC50 [1] was > 100000 nM and the IC50 [2] was > 100000 nM.

In the case of `Cc1nc2c(cnn2-c2cccc(Cl)c2)c(=O)n1-c1ccc(Cl)cc1`, the IC50 [1] is reported as 220 nM, the IC50 [2] is reported as > 100000 nM and the solubility [3] is reported as 11 µM (≈ 4.08 µg/mL). For the same compound, the CLint scaled [4] was 183 mL/min/kg and the Papp [5] was 5.6 ×10⁻⁶ cm/s.

`Cc1nc2c(cnn2-c2ccccc2)c(=O)n1C1CCCCCC1` showed an IC50 [1] of 760 nM.

For `Cc1nc2c(cnn2-c2ccccc2)c(=O)n1-c1ccc(Br)cc1`, the IC50 [1] was 78 nM, the IC50 [2] was > 100000 nM and the solubility [3] was 14 µM (≈ 5.34 µg/mL). It also gave a CLint scaled [4] of 115 mL/min/kg, a Papp [5] of 19.4 ×10⁻⁶ cm/s and an AUC [6] of 1280 ng·h/mL. The AUC (Rattus norvegicus [7]) was 389 ng·h/mL, the AUC [8] was 100 ng·h/mL and the Vd [9] was 3.1 L/kg. For the same compound, the clearance (Rattus norvegicus [10]) was 13.3 mL/min/kg, the Cmax (Rattus norvegicus [11]) was 170 ng/mL and the Cmax [12] was 30 ng/mL. The Tmax (Rattus norvegicus [13]) was 0.25 h, the Tmax [14] was 1.3 h and the half-life [15] was 2.5 h. For the same compound, the t1/2 (Rattus norvegicus [16]) was 0.25 h, the half-life [17] was 1.3 h and the bioavailability [18] was 30%. The bioavailability [19] was 8%.

In the case of `Cc1nc2c(cnn2-c2ccc(Cl)cc2)c(=O)n1-c1ccc(Cl)cc1`, the IC50 [1] is reported as 1100 nM and the IC50 [2] is reported as > 100000 nM.

For `Cc1nc2c(cnn2-c2ccccc2)c(=O)n1-c1ccc(Cl)cc1`, the IC50 [1] was 242 nM, the IC50 [2] was 9600 nM and the solubility [3] was 18 µM (≈ 6.06 µg/mL). The CLint scaled [4] was 117 mL/min/kg and the Papp [5] was 29.6 ×10⁻⁶ cm/s.

For `Cc1nc2c(cnn2-c2cccc(S(N)(=O)=O)c2)c(=O)n1-c1ccc(Cl)cc1`, the IC50 [1] was 127 nM, the IC50 [2] was > 100000 nM and the solubility [3] was 42 µM (≈ 17.5 µg/mL). For the same compound, the CLint scaled [4] was < 41.7 mL/min/kg, the Papp [5] was 17.6 ×10⁻⁶ cm/s and the AUC [6] was 6150 ng·h/mL. It also gave an AUC [20] of 7790 ng·h/mL, an AUC [8] of 6240 ng·h/mL and a Vd [9] of 0.4 L/kg. The clearance (Rattus norvegicus [10]) was 3.33 mL/min/kg, the Cmax [21] was 1540 ng/mL and the Cmax [12] was 2100 ng/mL. For the same compound, the Tmax [22] was 1.7 h, the Tmax [14] was 1.2 h and the half-life [15] was 1.5 h. The half-life [23] was 1.7 h and the half-life [17] was 1.2 h.

`Cc1nc2c(cnn2-c2ccccc2)c(=O)n1N1CCCCCC1` gave an IC50 [1] of 240 nM and an IC50 [2] of 3600 nM.

In the case of `Cc1nc2c(cnn2-c2ccc(S(N)(=O)=O)cc2)c(=O)n1-c1ccc(Cl)cc1`, the IC50 [1] is reported as 1410 nM and the IC50 [2] is reported as > 100000 nM.

With `Cc1nc2c(cnn2-c2ccccc2)c(=O)n1-c1ccc(Cl)c(F)c1` the IC50 [1] was 800 nM, the IC50 [2] was > 100000 nM and the solubility [3] was 18 µM (≈ 6.39 µg/mL). The CLint scaled [4] was 183 mL/min/kg.

With `Cc1nc2c(cnn2-c2ccccc2)c(=O)n1N1CCCCC1` the IC50 [1] was 91 nM, the IC50 [2] was 2800 nM and the solubility [3] was 19 µM (≈ 5.88 µg/mL). The CLint scaled [4] was 1800 mL/min/kg and the Papp [5] was 5.49 ×10⁻⁶ cm/s.

For `Cc1nc2c(cnn2-c2ccccc2)c(=O)n1-c1ccc(OC(F)(F)F)cc1`, the IC50 [1] was > 100000 nM and the IC50 [2] was > 100000 nM.

With `Cc1nc2c(cnn2-c2cccnc2)c(=O)n1-c1ccc(Cl)cc1` the IC50 [1] was 230 nM, the IC50 [2] was > 100000 nM and the solubility [3] was 73 µM (≈ 24.7 µg/mL). The CLint scaled [4] was 66.7 mL/min/kg and the Papp [5] was 21.4 ×10⁻⁶ cm/s.

In the case of `Cc1nc2c(cnn2-c2cnccn2)c(=O)n1-c1ccc(Cl)cc1`, the IC50 [1] is reported as > 100000 nM and the IC50 [2] is reported as > 100000 nM.

With `Cc1nc2c(cnn2C2CCCCCC2)c(=O)n1-c1ccc(Cl)cc1` the IC50 [1] was 520 nM and the IC50 [2] was > 100000 nM.

In the case of `Cc1cccc(-n2ncc3c(=O)n(-c4ccc(Cl)cc4)c(C)nc32)c1`, the IC50 [1] is reported as 180 nM, the IC50 [2] is reported as > 100000 nM and the solubility [3] is reported as 30 µM (≈ 10.5 µg/mL). For the same compound, the CLint scaled [4] was 400 mL/min/kg and the Papp [5] was 13.4 ×10⁻⁶ cm/s.

For `Cc1nc2c(cnn2-c2cncnc2)c(=O)n1-c1ccc(Cl)cc1`, the IC50 [1] was 9800 nM and the IC50 [2] was > 100000 nM.

In the case of `Cc1nc2c(cnn2-c2ccccc2)c(=O)n1-c1cccc(Cl)c1`, the IC50 [1] is reported as > 100000 nM.

In the case of `Cc1nc2c(cnn2-c2ccccc2)c(=O)n1-c1ccc(O)cc1`, the IC50 [1] is reported as 2400 nM and the IC50 [2] is reported as > 100000 nM.

In the case of `Cc1nc2c(cnn2-c2ccccn2)c(=O)n1-c1ccc(Cl)cc1`, the IC50 [1] is reported as > 100000 nM and the IC50 [2] is reported as > 100000 nM.

With `Cc1nc2c(cnn2CC2CCCCC2)c(=O)n1-c1ccc(Cl)cc1` the IC50 [1] was > 100000 nM and the IC50 [2] was > 100000 nM.
